From ChEMBL document CHEMBL1126221, “Antimitotic agents: structure-activity studies with some pyridine derivatives” (J Med Chem, 1992)
Several values for one entry are separate records, joined by “and”; a condition that tells them apart may be missing. Equal entries are not always repeated.

Assays:
L1210 [1] = experiment: Concentration required to inhibit proliferation of cultured lymphoid leukemia L1210 cells to 50% growth over 48 hours; format: functional, cell-based; conditions: Mus musculus, L1210, 48 h
How it was run: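 Cultured lymphoid leukemia L1210 cells were exposed to agent for 48 h. IC50 is the micromolar concentration that holds proliferation to 50% growth.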

P388 [2] = experiment: Compound was evaluated for antitumor activity against mice implanted with lymphatic leukemia P388 cells (10e6 tumor cells) after intraperitoneal administration of 200 mg/kg per injection (highest dose tested); format: functional; conditions: Mus musculus, P388, ip
How it was run: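 Mice implanted ip with 10⁶ P388 leukemia cells and treated ip on days 1-5. % increase in life span is reported at the highest dose tested.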

P388 [3] = experiment: Compound was evaluated for antitumor activity against mice implanted with lymphatic leukemia P388 cells (10e6 tumor cells) after intraperitoneal administration of 5 mg/kg per injection (1-5 days); format: functional; conditions: Mus musculus, P388, ip
How it was run: (§1)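 Mice implanted ip with 10⁶ lymphocytic leukemia P388 cells; drug given ip on days 1-5. Read-out is % increase in life span (% ILS) versus untreated controls, reported at the highest nontoxic dose tested.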

L1210 [4] = experiment: Effect on the mitosis of cultured L1210 cells measured in metaphase at 12 hours and 0 uM concentration; format: functional, Mus musculus
How it was run: (§2)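 Cultured L1210 cells were exposed for 12 h to 0, 3, 10, 30, 50 or 100 μM agent. Read-out was the percentage of cells in metaphase.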

L1210 [5] = experiment: Effect on the mitosis of cultured L1210 cells measured in metaphase at 12 hours and 10 uM concentration; format: functional, Mus musculus; how it was run: as §2
L1210 [6] = experiment: Effect on the mitosis of cultured L1210 cells measured in metaphase at 12 hours and 100 uM concentration; format: functional, Mus musculus; how it was run: as §2
L1210 [7] = experiment: Effect on the mitosis of cultured L1210 cells measured in metaphase at 12 hours and 3 uM concentration; format: functional, Mus musculus; how it was run: as §2
L1210 [8] = experiment: Effect on the mitosis of cultured L1210 cells measured in metaphase at 12 hours and 50 uM concentration; format: functional, Mus musculus; how it was run: as §2
P388 [9] = experiment: Compound was evaluated for antitumor activity against mice implanted with lymphatic leukemia P388 cells (10e6 tumor cells) after intraperitoneal administration of 100 mg/kg per injection (1-5 days); format: functional; conditions: Mus musculus, P388, ip; how it was run: as §1
L1210 [10] = experiment: Effect on the mitosis of cultured L1210 cells measured in metaphase at 12 hours and 30 uM concentration; format: functional, Mus musculus; how it was run: as §2
L1210 [11] = experiment: Compound was tested in vivo against mitosis of […] metaphase after 12 hr at 400 mg/kg dose; format: functional, Mus musculus
How it was run: (§3)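 Mice implanted ip with L1210 leukemia cells got a single ip injection of test agent or control. Cells were harvested 6, 12 and 24 h after treatment and scored for percentage of cells in metaphase.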

L1210 [12] = experiment: Compound was tested in vivo against mitosis of […] metaphase after 12 hr at 600 mg/kg dose; format: functional, Mus musculus; how it was run: as §3
L1210 [13] = experiment: Compound was tested in vivo against mitosis of […] metaphase after 24 hr at 400 mg/kg dose; format: functional, Mus musculus; how it was run: as §3
L1210 [14] = experiment: Compound was tested in vivo against mitosis of […] metaphase after 24 hr at 600 mg/kg dose; format: functional, Mus musculus; how it was run: as §3
L1210 [15] = experiment: Compound was tested in vivo against mitosis of […] metaphase after 6 hr at 400 mg/kg dose; format: functional, Mus musculus; how it was run: as §3
L1210 [16] = experiment: Compound was tested in vivo against mitosis of […] metaphase after 6 hr at 600 mg/kg dose; format: functional, Mus musculus; how it was run: as §3
L1210 [17] = experiment: Effect of the compound(10 uM) on DNA synthesis in L1210 cells in culture measured as incorporation of [3H]L-Leu; format: functional, Mus musculus; conditions: in the assay text read “protein synthesis” for “DNA synthesis”
How it was run: (§4)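 Cultured L1210 cells were treated with agent at 2.5–50 μM. Labeled precursor incorporation is reported as percent of control: [3H]dThd into DNA, […] into DNA and RNA, and [3H]L-Leu into protein.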

L1210 [18] = experiment: Effect of the compound(10 uM) on DNA synthesis in L1210 cells in culture measured as incorporation of [5-3H]-Urd; format: functional, Mus musculus
L1210 [19] = experiment: Effect of the compound(10 uM) on RNA synthesis in L1210 cells in culture measured as incorporation of [5-3H]-Urd; format: functional, Mus musculus; how it was run: as §4
L1210 [20] = experiment: Effect of the compound(25 uM) on DNA synthesis in L1210 cells in culture measured as incorporation of [3H]L-Leu; format: functional, Mus musculus; conditions: in the assay text read “protein synthesis” for “DNA synthesis”; how it was run: as §4
L1210 [21] = experiment: Effect of the compound(25 uM) on DNA synthesis in L1210 cells in culture measured as incorporation of [5-3H]-Urd; format: functional, Mus musculus; how it was run: as §4
L1210 [22] = experiment: Effect of the compound(25 uM) on RNA synthesis in L1210 cells in culture measured as […]; format: functional, Mus musculus
L1210 [23] = experiment: Effect of the compound(50 uM) on DNA synthesis in L1210 cells in culture measured as incorporation of [3H]L-Leu; format: functional, Mus musculus; conditions: in the assay text read “protein synthesis” for “DNA synthesis”; how it was run: as §4
L1210 [24] = experiment: Effect of the compound(50 uM) on DNA synthesis in L1210 cells in culture measured as incorporation of [3H]dThd; format: functional, Mus musculus; how it was run: as §4
L1210 [25] = experiment: Effect of the compound(50 uM) on DNA synthesis in L1210 cells in culture measured as incorporation of [5-3H]-Urd; format: functional, Mus musculus; how it was run: as §4
L1210 [26] = experiment: Effect of the compound(50 uM) on RNA synthesis in L1210 cells in culture measured as incorporation of [5-3H]-Urd; format: functional, Mus musculus; how it was run: as §4
L1210 [27] = experiment: Effect on the mitosis of cultured L1210 cells measured ain metaphase t 12 hours and 3 uM concentration; format: functional, Mus musculus; how it was run: as §2
L1210 [28] = experiment: Effect on the mitosis of cultured L1210 cells measured in metaphase t 12 hours and 30 uM concentration; format: functional, Mus musculus; how it was run: as §2
P388 [29] = experiment: Compound was evaluated for antitumor activity against mice implanted with lymphatic leukemia P388 cells (10e6 tumor cells) after intraperitoneal administration of 240 mg/kg per injection (1-5 days); format: functional; conditions: Mus musculus, P388, ip; how it was run: as §1
P388 [30] = experiment: Compound was evaluated for antitumor activity against mice implanted with lymphatic leukemia P388 cells (10e6 tumor cells) after intraperitoneal administration of 400 mg/kg per injection (1-5 days); format: functional; conditions: Mus musculus, P388, ip; how it was run: as §1
L1210 [31] = experiment: Effect of the compound(25 uM) on DNA synthesis in L1210 cells in culture measured as incorporation of [3H]dThd; format: functional, Mus musculus; how it was run: as §4
L1210 [32] = experiment: Effect of the compound(5 uM) on DNA synthesis in L1210 cells in culture measured as incorporation of [3H]-L-Leu; format: functional, Mus musculus; conditions: in the assay text read “protein synthesis” for “DNA synthesis”; how it was run: as §4
L1210 [33] = experiment: Effect of the compound(5 uM) on DNA synthesis in L1210 cells in culture measured as incorporation of [5-3H]-Urd; format: functional, Mus musculus; how it was run: as §4
P388 [34] = experiment: Compound was evaluated for antitumor activity against mice implanted with lymphatic leukemia P388 cells (10e6 tumor cells) after intraperitoneal administration of 75 mg/kg per injection (1-5 days); format: functional; conditions: Mus musculus, P388, ip; how it was run: as §1
L1210 [35] = experiment: Effect of the compound(5 uM) on RNA synthesis in L1210 cells in culture measured as […]; format: functional, Mus musculus
P388 [36] = experiment: Compound was evaluated for antitumor activity against mice implanted with lymphatic leukemia P388 cells (10e6 tumor cells) after intraperitoneal administration of 300 mg/kg per injection (1-5 days); format: functional; conditions: Mus musculus, P388, ip; how it was run: as §1
L1210 (mouse) = experiment: Compound was evaluated for antitumor activity against mice implanted with lymphatic leukemia L1210 cells (10e6 tumor cells) after intraperitoneal administration of 50 mg/kg per injection (single dose on day 1); conditions: L1210, ip, 24 h

CCCCC(Nc1cc(NC(=O)OCC)nc(N)c1N)C(C)O (stereo not drawn)
IC50 (L1210 [1]): 1.7 µM
ILS at 200 mg/kg (P388 [2]): 45%

CCOC(=O)Nc1cc(NC(C)/C(=N/O)c2ccc(O)cc2)c([N+](=O)[O-])c(N)n1 (stereo not drawn)
IC50 (L1210 [1]): 18 µM
ILS at 5 mg/kg (P388 [3]): 57%

CCOC(=O)Nc1cc(NC(C)/C(=N/O)c2cccc([N+](=O)[O-])c2)c([N+](=O)[O-])c(N)n1 (stereo not drawn)
IC50 (L1210 [1]): 32 µM
Cells in metaphase (L1210 [4]): 2%
Cells in metaphase (L1210 [5]): 2%
Cells in metaphase (L1210 [6]): 1%
Cells in metaphase (L1210 [7]): 4%
Cells in metaphase (L1210 [8]): 6%
ILS at 100 mg/kg (P388 [9]): 25%
Cells in metaphase (L1210 [10]): 2%

CCOC(=O)Nc1cc(NC(C)/C(=N/O)c2ccccc2)c([N+](=O)[O-])c(N)n1 (stereo not drawn)
Cells in metaphase (L1210 [11]): 0.8%
Cells in metaphase (L1210 [12]): 1.4%
Cells in metaphase (L1210 [13]): 1.6%
Cells in metaphase (L1210 [14]): 0.4%
Cells in metaphase (L1210 [15]): 0.6%
Cells in metaphase (L1210 [16]): 0.9%
Control (L1210 [17]): 79%
Uridine incorporation into DNA (% of control) (L1210 [18]): 38% and 42%
Control (L1210 [19]): 55%
IC50 (L1210 [1]): 32 µM
Control (L1210 [20]): 101%
Control (L1210 [21]): 25% and 13%
Control (L1210 [22]): 22%
Control (L1210 [23]): 37%
Control (L1210 [24]): 12%
Control (L1210 [25]): 17%
Control (L1210 [26]): 24%
Cells in metaphase (L1210 [27]): 2%
Cells in metaphase (L1210 [4]): 2%
Cells in metaphase (L1210 [5]): 3%
Cells in metaphase (L1210 [6]): 5%
Cells in metaphase (L1210 [8]): 14%
Cells in metaphase (L1210 [28]): 4%
ILS at 240 mg/kg (P388 [29]): 80%

CCOC(=O)Nc1cc(N[C@@H](C)C(=O)c2ccccc2)c([N+](=O)[O-])c(N)n1
IC50 (L1210 [1]): 27 µM
ILS at 400 mg/kg (P388 [30]): 39%

COC(=O)Nc1cc(NC(C)/C(=N/O)c2ccccc2)c([N+](=O)[O-])c(N)n1 (stereo not drawn)
Control (L1210 [17]): 40%
Uridine incorporation into DNA (% of control) (L1210 [18]): 46% and 62%
Control (L1210 [19]): 52%
IC50 (L1210 [1]): 5.8 µM
Control (L1210 [20]): 26%
Control (L1210 [31]): 21%
Control (L1210 [21]): 65%
Control (L1210 [22]): 64%
Control (L1210 [32]): 79%
Control (L1210 [33]): 52% and 89%
Cells in metaphase (L1210 [4]): 2%
Cells in metaphase (L1210 [5]): 3%
Cells in metaphase (L1210 [6]): 14%
Cells in metaphase (L1210 [7]): 3%
ILS at 75 mg/kg (P388 [34]): 82%
Cells in metaphase (L1210 [10]): 25%
Control (L1210 [35]): 86%

CCOC(=O)Nc1cc(NC(C)C(=O)c2ccccc2)c([N+](=O)[O-])c(N)n1 (stereo not drawn)
IC50 (L1210 [1]): 37 µM
ILS at 300 mg/kg (P388 [36]): 2%

CCOC(=O)Nc1cc(N(C)CC(O)c2ccccc2)c(N)c(N)n1 (stereo not drawn)
ILS at 50 mg/kg (L1210 (mouse)): 4%
